Data published in ChEMBL document CHEMBL4342528, “Discovery of a First-in-Class Protein Arginine Methyltransferase 6 (PRMT6) Covalent Inhibitor” (J Med Chem, 2020).
Calls of active or inactive are those of the source. The rule behind the calls is not given here.

What was measured:
[1] = target: Protein arginine N-methyltransferase 3 (Homo sapiens, UniProt O60678); assay: Covalent binding affinity to human PRMT3 assessed as covalent adduct. formation at 300 uM pre-incubated for 1 hr by mass spectrometry
In short: (§1)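 PRMT protein at 15 μM was incubated 1 h at room temperature with a 20-fold molar excess of inhibitor (300 μM). The reaction was quenched with 0.1% aqueous TFA, separated by HPLC (5–95% acetonitrile in water) and analysed by ESI time-of-flight LC/MS for protein–ligand adduct mass.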

[2] = target: T1, Histone-arginine methyltransferase CARM1 (Homo sapiens) (UniProt Q86X55); assay: Covalent binding affinity to human PRMT4 assessed as covalent adduct. formation at 300 uM pre-incubated for 1 hr by mass spectrometry; in short: as §1
T1 sequence (whole entry): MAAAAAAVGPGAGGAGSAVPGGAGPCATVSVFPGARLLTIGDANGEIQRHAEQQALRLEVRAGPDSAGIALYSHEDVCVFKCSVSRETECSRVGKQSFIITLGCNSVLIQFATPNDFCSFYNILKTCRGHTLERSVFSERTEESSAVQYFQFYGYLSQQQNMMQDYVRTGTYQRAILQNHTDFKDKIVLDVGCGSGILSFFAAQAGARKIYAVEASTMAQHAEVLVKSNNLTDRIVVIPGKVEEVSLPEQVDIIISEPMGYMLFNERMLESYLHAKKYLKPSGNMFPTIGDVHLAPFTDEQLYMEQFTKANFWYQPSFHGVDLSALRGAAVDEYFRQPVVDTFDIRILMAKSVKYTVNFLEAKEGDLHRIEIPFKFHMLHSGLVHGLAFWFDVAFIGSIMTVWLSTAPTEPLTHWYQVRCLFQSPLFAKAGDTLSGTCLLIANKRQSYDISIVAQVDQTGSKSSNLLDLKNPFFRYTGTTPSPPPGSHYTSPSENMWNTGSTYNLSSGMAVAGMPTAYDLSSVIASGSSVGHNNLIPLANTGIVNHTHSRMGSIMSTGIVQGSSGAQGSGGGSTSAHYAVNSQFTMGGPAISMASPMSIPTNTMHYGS

[3] = organism: Homo sapiens; assay: Selectivity index, ratio of IC50 for human PRMT1 to IC50 for human PRMT6
[4] = target: T1, Histone-arginine methyltransferase CARM1 (Homo sapiens); assay: Inhibition of PRMT4 in human MCF7 cells assessed as reduction in BAF155 asymmetric dimethylation at 0.2 to 20 uM incubated for 2 days; assay type: cell-based
[5] = target: Protein arginine N-methyltransferase 5 (Homo sapiens) (UniProt O14744); assay: Inhibition of PRMT5 (unknown origin) assessed as reduction in incorporation of [3H]-labeled methyl group into biotinylated substrate using [3H-SAM] at 10 uM incubated for 1 hr by scintillation proximity assay
In short: (§2)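 Panel of 33 methyltransferases (22 PKMTs, 3 DNMTs, 8 PRMTs), each tested at 10 and 50 μM compound. Activity was read as ³H-methyl transfer from ³H-SAM in a radiometric assay done as previously described.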

[6] = target: Histone-lysine N-methyltransferase SUV39H1 (Homo sapiens) (UniProt O43463); assay: Inhibition of SUV39H1 (unknown origin) assessed as reduction in incorporation of [3H]-labeled methyl group into biotinylated substrate using [3H-SAM] at 10 uM incubated for 1 hr by scintillation proximity assay; in short: as §2
[7] = target: Histone-lysine N-methyltransferase SETDB1 (Homo sapiens) (UniProt Q15047); assay: Inhibition of SETDB1 (unknown origin) assessed as reduction in incorporation of [3H]-labeled methyl group into biotinylated substrate using [3H-SAM] at 10 uM incubated for 1 hr by scintillation proximity assay; in short: as §2
[8] = target: Histone-lysine N-methyltransferase PRDM9 (Homo sapiens) (UniProt Q9NQV7); assay: Inhibition of PRDM9 (unknown origin) assessed as reduction in incorporation of [3H]-labeled methyl group into biotinylated substrate using [3H-SAM] at 10 uM incubated for 1 hr by scintillation proximity assay; in short: as §2
[9] = target: Histone-lysine N-methyltransferase SETD7 (Homo sapiens) (UniProt Q8WTS6); assay: Inhibition of SETD7 (unknown origin) assessed as reduction in incorporation of [3H]-labeled methyl group into biotinylated substrate using [3H-SAM] at 10 uM incubated for 1 hr by scintillation proximity assay; in short: as §2
[10] = target: Histone-lysine N-methyltransferase 2C (Homo sapiens) (UniProt Q8NEZ4); assay: Inhibition of MLL3 (unknown origin) assessed as reduction in incorporation of [3H]-labeled methyl group into biotinylated substrate using [3H-SAM] at 10 uM incubated for 1 hr by scintillation proximity assay; in short: as §2
[11] = target: Histone-lysine N-methyltransferase EZH2 (Homo sapiens) (UniProt Q15910); assay: Inhibition of PRC2 (unknown origin) assessed as reduction in incorporation of [3H]-labeled methyl group into biotinylated substrate using [3H-SAM] at 10 uM incubated for 1 hr by scintillation proximity assay; in short: as §2
[12] = organism: Homo sapiens; assay: Inhibition of DNMT3A/3L (unknown origin) at 10 uM using un-biotinylated Poly(2'-deoxyinosinic-2'-deoxycytidylic acid) substrate using [3H-SAM] incubated for 1 hr by scintillation proximity assay; in short: as §2
[13] = target: DNMT3B-DNMT3L complex (Homo sapiens) (UniProt Q9UBC3+Q9UJW3); assay: Inhibition of DNMT3B/3L (unknown origin) at 10 uM using un-biotinylated Poly(2'-deoxyinosinic-2'-deoxycytidylic acid) substrate using [3H-SAM] incubated for 1 hr by scintillation proximity assay; assay type: protein-complex assay; in short: as §2
[14] = target: Histone-lysine N-methyltransferase, H3 lysine-36 specific (Homo sapiens) (UniProt Q96L73); assay: Inhibition of NSD1 (unknown origin) at 10 uM using [3H-SAM] and nucleosome as substrate incubated for 1 hr by scintillation proximity assay; in short: as §2
[15] = target: Histone-lysine N-methyltransferase NSD3 (Homo sapiens) (UniProt Q9BZ95); assay: Inhibition of NSD3 (unknown origin) at 10 uM using [3H-SAM] and nucleosome as substrate incubated for 1 hr by scintillation proximity assay; in short: as §2
[16] = target: Protein arginine N-methyltransferase 6 (Homo sapiens, UniProt Q96LA8); assay: Inhibition of PRMT6 (unknown origin) assessed as reduction in incorporation of [3H]-labeled methyl group into biotinylated substrate using [3H-SAM] at 50 uM incubated for 1 hr by scintillation proximity assay relative to control; in short: as §2
[17] = target: Protein arginine N-methyltransferase 8 (Homo sapiens, UniProt Q9NR22); assay: Inhibition of PRMT8 (unknown origin) assessed as reduction in incorporation of [3H]-labeled methyl group into biotinylated substrate using [3H-SAM] at 50 uM incubated for 1 hr by scintillation proximity assay relative to control; in short: as §2
[18] = target: Protein arginine N-methyltransferase 7 (Homo sapiens) (UniProt Q9NVM4); assay: Inhibition of PRMT7 (unknown origin) at 50 uM assessed as reduction in incorporation of [3H]-labeled methyl group into biotinylated substrate using [3H-SAM] at 50 uM incubated for 1 hr by scintillation proximity assay relative to control; in short: as §2
[19] = organism: Homo sapiens; assay: Inhibition of DNMT3A/3L (unknown origin) at 50 uM using un-biotinylated Poly(2'-deoxyinosinic-2'-deoxycytidylic acid) substrate using [3H-SAM] at 50 uM incubated for 1 hr by scintillation proximity assay relative to control; in short: as §2

Sequence of Histone-lysine N-methyltransferase, H3 lysine-36 specific (Homo sapiens) (Q96L73 whole entry): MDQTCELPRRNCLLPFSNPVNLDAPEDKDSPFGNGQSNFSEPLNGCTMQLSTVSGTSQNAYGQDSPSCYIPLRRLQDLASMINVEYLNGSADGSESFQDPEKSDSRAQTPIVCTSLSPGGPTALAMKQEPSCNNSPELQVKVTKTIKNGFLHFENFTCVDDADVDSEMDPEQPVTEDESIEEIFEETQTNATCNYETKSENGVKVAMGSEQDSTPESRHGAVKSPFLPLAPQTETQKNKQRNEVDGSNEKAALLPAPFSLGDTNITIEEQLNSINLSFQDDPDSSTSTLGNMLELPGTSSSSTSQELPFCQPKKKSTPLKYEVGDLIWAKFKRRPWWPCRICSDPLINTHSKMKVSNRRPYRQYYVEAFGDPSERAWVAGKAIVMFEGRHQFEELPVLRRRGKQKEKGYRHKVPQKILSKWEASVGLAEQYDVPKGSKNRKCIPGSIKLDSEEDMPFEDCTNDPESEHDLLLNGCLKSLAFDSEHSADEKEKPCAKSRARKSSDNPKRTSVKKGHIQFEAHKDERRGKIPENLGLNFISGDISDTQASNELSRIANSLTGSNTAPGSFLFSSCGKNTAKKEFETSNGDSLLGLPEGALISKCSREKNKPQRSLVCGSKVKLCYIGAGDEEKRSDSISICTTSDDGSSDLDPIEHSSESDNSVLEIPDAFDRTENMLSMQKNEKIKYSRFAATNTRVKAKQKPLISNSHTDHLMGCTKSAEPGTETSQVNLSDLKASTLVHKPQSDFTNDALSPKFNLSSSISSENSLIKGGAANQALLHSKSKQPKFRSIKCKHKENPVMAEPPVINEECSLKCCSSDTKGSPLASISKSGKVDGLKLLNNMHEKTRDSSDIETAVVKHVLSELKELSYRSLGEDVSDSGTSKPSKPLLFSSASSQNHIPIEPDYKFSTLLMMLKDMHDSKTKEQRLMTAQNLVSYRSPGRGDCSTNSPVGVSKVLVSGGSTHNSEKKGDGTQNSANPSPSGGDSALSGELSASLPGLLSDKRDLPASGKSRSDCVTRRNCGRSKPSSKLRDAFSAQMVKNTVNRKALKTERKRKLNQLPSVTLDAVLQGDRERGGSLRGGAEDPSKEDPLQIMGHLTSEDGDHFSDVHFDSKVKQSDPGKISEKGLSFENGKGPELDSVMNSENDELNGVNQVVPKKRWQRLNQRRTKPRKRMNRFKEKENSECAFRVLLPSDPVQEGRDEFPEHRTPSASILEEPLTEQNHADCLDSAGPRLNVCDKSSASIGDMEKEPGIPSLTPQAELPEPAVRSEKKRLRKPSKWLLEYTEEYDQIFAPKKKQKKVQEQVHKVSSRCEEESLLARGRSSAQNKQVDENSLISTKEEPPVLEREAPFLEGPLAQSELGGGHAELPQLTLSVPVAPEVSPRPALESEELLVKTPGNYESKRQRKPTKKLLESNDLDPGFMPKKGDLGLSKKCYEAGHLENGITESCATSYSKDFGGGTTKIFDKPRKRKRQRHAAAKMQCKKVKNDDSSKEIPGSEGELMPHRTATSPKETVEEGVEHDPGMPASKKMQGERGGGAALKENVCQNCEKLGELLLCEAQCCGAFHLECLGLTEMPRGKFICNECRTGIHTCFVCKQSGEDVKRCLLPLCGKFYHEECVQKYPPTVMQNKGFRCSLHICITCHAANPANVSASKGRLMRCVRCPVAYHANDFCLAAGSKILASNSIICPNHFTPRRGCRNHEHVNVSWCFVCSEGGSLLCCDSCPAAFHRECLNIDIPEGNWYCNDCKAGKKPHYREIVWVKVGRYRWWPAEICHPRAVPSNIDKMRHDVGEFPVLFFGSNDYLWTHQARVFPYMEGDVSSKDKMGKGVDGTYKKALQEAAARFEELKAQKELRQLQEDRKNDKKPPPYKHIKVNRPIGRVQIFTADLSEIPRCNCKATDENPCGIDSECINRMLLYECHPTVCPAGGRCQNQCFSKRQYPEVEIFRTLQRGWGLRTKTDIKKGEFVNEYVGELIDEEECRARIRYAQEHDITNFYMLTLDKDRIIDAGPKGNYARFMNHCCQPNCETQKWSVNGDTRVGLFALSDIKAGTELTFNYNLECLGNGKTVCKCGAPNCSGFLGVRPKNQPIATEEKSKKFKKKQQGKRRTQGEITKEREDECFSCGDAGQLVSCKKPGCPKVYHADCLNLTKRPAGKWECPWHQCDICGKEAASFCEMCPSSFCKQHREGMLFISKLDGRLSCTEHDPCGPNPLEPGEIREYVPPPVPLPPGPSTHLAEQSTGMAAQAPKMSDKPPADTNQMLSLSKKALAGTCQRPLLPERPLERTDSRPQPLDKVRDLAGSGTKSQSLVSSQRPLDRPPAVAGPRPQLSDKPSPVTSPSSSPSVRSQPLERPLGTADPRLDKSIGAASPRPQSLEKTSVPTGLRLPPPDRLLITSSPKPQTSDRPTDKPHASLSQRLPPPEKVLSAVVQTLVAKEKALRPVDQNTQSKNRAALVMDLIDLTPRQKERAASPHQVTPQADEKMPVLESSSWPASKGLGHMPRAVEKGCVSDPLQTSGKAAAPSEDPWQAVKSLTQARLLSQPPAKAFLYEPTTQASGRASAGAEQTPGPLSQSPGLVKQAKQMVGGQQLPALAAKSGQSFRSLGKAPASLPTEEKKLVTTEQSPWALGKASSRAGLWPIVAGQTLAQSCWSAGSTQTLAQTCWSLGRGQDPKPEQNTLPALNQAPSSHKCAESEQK
Sequence of Histone-lysine N-methyltransferase PRDM9 (Homo sapiens) (Q9NQV7 whole entry): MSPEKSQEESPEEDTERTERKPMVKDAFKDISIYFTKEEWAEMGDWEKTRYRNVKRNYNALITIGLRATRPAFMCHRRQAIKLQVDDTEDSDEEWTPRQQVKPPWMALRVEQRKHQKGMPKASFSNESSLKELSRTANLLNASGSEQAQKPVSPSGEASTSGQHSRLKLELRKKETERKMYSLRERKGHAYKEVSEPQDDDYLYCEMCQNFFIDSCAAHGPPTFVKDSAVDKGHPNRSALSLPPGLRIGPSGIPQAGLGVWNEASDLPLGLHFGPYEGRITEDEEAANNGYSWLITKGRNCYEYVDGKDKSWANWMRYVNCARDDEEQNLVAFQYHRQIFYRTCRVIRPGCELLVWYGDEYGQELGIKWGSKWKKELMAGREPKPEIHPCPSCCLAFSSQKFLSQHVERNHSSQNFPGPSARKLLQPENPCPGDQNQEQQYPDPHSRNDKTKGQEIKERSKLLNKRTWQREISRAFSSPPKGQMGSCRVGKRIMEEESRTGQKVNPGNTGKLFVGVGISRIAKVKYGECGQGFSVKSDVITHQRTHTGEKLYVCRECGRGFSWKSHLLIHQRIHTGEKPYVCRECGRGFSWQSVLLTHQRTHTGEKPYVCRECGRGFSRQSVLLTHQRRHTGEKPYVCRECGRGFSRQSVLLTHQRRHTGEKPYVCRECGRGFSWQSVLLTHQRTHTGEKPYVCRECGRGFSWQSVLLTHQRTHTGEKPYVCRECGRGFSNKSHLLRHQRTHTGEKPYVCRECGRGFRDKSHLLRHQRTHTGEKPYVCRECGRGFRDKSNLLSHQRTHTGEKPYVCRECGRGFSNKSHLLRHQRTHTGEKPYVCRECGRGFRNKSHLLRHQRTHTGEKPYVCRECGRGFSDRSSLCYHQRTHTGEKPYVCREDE
Sequence of Protein arginine N-methyltransferase 8 (Q9NR22 2-394 limits assumed): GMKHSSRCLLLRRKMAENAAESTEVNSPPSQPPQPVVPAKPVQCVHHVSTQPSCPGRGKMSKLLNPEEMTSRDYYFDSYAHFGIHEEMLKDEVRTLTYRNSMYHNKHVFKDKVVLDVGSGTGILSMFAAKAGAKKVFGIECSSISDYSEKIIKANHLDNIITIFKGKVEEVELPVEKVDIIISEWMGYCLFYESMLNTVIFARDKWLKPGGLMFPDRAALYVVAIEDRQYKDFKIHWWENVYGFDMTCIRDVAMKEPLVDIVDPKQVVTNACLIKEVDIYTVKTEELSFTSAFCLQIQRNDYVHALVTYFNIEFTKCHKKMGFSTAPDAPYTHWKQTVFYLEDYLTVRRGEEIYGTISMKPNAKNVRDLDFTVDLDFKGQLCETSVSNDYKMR
Sequence of Histone-lysine N-methyltransferase EZH2 (Homo sapiens) (Q15910 whole entry, looked up): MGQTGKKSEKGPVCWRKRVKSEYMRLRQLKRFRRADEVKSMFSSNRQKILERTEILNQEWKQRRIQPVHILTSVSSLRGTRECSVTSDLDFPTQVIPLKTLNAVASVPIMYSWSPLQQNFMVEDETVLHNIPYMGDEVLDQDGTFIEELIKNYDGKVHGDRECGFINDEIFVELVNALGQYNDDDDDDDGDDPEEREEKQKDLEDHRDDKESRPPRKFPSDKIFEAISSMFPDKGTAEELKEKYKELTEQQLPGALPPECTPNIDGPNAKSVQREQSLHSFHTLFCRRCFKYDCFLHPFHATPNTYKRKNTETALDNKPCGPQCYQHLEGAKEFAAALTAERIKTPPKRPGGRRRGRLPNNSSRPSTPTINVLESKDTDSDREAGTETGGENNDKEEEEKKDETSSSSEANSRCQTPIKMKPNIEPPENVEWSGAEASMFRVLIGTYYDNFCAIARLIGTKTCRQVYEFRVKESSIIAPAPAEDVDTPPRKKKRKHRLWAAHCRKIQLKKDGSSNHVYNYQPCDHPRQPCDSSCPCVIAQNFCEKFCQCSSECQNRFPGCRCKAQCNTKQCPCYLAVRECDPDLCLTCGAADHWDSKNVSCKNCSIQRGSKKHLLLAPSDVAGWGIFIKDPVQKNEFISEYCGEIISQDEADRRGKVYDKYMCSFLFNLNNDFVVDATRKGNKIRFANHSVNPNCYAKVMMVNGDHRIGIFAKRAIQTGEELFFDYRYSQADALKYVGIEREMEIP
Sequence of Protein arginine N-methyltransferase 6 (Q96LA8 whole entry, looked up): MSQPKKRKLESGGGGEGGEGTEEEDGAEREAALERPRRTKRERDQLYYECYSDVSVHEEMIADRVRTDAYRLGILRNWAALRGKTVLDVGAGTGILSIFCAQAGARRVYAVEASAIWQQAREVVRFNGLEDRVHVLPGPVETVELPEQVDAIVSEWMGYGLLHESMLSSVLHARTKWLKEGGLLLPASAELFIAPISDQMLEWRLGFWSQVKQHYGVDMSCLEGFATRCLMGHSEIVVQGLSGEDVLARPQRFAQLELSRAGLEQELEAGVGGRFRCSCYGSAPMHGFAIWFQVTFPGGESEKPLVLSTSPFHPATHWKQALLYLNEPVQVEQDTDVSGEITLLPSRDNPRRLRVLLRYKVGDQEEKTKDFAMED

## C=CC(=O)Nc1cccc(-c2c[nH]cc2CN(C)CCN)c1
[1]
  Activity: inactive
[2]
  Activity: inactive
[3]
  Ratio IC50: 6
[4]
  inhibition: inactive
[5]
  inhibition: inactive
[6]
  inhibition: inactive
[7]
  inhibition: inactive
[8]
  inhibition: inactive
[9]
  inhibition: inactive
[10]
  inhibition: inactive
[11]
  inhibition: inactive
[12]
  inhibition: inactive
[13]
  inhibition: inactive
[14]
  inhibition: inactive
[15]
  inhibition: inactive
[16]
  inhibition: > 50%
[17]
  inhibition: > 50%
[18]
  inhibition: > 50%
[19]
  inhibition: > 50%
